Measurements: ChEMBL document CHEMBL3853323, “Small Antimicrobial Agents Based on Acylated Reduced Amide Scaffold” (J Med Chem, 2016)
In brackets after ≈: the same amount, converted by molar mass. Activity calls are given as the source filed them. No cut-off for these calls is given here.

How the values were obtained:
Staphylococcus aureus [1] = assay: Bactericidal activity against methicillin-resistant Staphylococcus aureus ATCC 33591 for 10 mins to 2 hrs by time kill assay; type: functional
How it was run: (§1)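 MRSA grown to mid-log in TSB was diluted to 10^6 CFU/mL. […] Samples were diluted 10^2–10^4-fold and plated on TSB agar. CFU were counted after overnight incubation at 37 °C and plotted against time.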

Escherichia coli [2] = assay: Inhibition of biofilm formation in Escherichia coli ATCC 25922 at 0.6 ug/ml incubated overnight by crystal violet staining based assay; type: functional
How it was run: (§2)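 Overnight culture diluted 1:100 into 10% MHII broth, incubated with compound overnight at 37 °C. Growth read at OD600, then biomass stained with crystal violet; CV OD divided by growth OD and normalized to untreated control. Triplicate, mean ± STDEV.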

Staphylococcus aureus [3] = assay: Antibacterial activity against methicillin-resistant Staphylococcus aureus ATCC 33591 after 16 to 20 hrs by two fold serial dilution method; type: functional
How it was run: (§3)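 Broth MIC: the lowest concentration giving complete growth inhibition after 20 h. Run at least three times, in duplicate each time.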

Staphylococcus aureus [4] = assay: Bactericidal activity against methicillin-resistant Staphylococcus aureus ATCC 33591 assessed as disruption of bacterial membrane at 25 ug/ml after 2 hrs by propidium iodide staining based fluorescence microscopy; type: functional
How it was run: (§4)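 Mid-log MRSA was exposed to compound at 37 °C for 2 h, pelleted and washed three times in PBS. Cells were stained sequentially with PI (5 µg/mL) and DAPI (10 µg/mL), 15 min each on ice in the dark. Imaged with a 100× oil objective; DAPI channel 460 nm, PI channel 620 nm.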

Staphylococcus aureus [5] = assay: Bactericidal activity against methicillin-resistant Staphylococcus aureus ATCC 33591 at 25 to 50 ug/ml for 10 mins to 2 hrs by time kill assay; type: functional; how it was run: as §1
Staphylococcus aureus [6] = assay: Antibacterial activity against methicillin-resistant Staphylococcus aureus induced ventilator-associated pneumonia bearing Wistar rat model assessed as reduction in lung infiltrated proinflammatory cells at 10 mg/kg, iv measured after 1 to 3 days by hematoxylin and eosin staining based light microscopy; type: functional, organism-based
How it was run: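 Male Wistar rats (6‒8 weeks, ~200 g) were fasted at least 12 h and given urethane 1 g/kg i.p. Pneumonia was induced by slow intratracheal injection of 100 μL PBS with 2×10^5 CFU/mL MRSA under mechanical ventilation. Compound was given at 10 mg/kg i.v. via tail vein. H&E-stained lung sections were scored for neutrophil infiltration and alveolar integrity over time, five random sections each.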

[7] = Cytotoxicity against human HK2 cells assessed as cell viability after 24 hrs by MTT assay; type: toxicity, cell-based, HK-2
How it was run: (§5)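 Cells seeded at 5×10^4 per well and left 12 h, then exposed 24 h to compound at 100, 50, 25, 12.5 or 6.25 μg/mL diluted in medium. Medium replaced, MTT added for 4 h, solubilized 12 h at 37 °C, A550 read; viability % = (A − Ablank)/(Acontrol − Ablank) × 100. Run at least three times.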

[8] = Cytotoxicity against human K562 cells assessed as cell viability after 24 hrs by MTT assay; type: toxicity, cell-based; how it was run: as §5
Pseudomonas aeruginosa = assay: Antibacterial activity against Pseudomonas aeruginosa ATCC 27853 after 16 to 20 hrs by two fold serial dilution method; type: functional
How it was run: (§6)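 MIC as lowest concentration giving complete inhibition of growth after 20 h; at least three independent experiments, each in duplicate.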

Enterococcus faecalis = assay: Antibacterial activity against vancomycin resistant Enterococcus faecalis ATCC 700802 after 16 to 20 hrs by two fold serial dilution method; type: functional; how it was run: as §3
Staphylococcus aureus [9] = assay: Bactericidal activity against methicillin-resistant Staphylococcus aureus ATCC 33591 assessed as disruption of bacterial membrane at 25 ug/ml after 2 hrs by DAPI staining based fluorescence microscopy; type: functional; how it was run: as §4
Klebsiella pneumoniae = assay: Antibacterial activity against Klebsiella pneumoniae ATCC 13383 after 16 to 20 hrs by two fold serial dilution method; type: functional; how it was run: as §6
Acinetobacter baumannii [10] = assay: Inhibition of biofilm formation in Acinetobacter baumannii at 2 ug/ml incubated overnight by crystal violet staining based assay; type: functional; how it was run: as §2
Staphylococcus aureus [11] = assay: Antibacterial activity against methicillin-resistant Staphylococcus aureus ATCC 33591 at 0.5 times MIC after 14 passages; type: functional
How it was run: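 Resistance passaging: the starting MIC was measured as in the MIC assay. Bacteria from the 1/2 MIC well seeded the next day's assay. Repeated daily for 14 passages.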

Acinetobacter baumannii [12] = assay: Inhibition of biofilm formation in Acinetobacter baumannii at 0.6 ug/ml incubated overnight by crystal violet staining based assay; type: functional; how it was run: as §2
Escherichia coli [13] = assay: Antibacterial activity against Escherichia coli ATCC 25922 after 16 to 20 hrs by two fold serial dilution method; type: functional; how it was run: as §6
[14] = system: Staphylococcus epidermidis; assay: Antibacterial activity against methicillin-resistant Staphylococcus epidermidis RP62A after 16 to 20 hrs by two fold serial dilution method; type: functional; how it was run: as §3
[15] = Selectivity ratio of IC50 for human HK2 cells to MIC for methicillin-resistant Staphylococcus aureus ATCC 33591; type: ADME, cell-based
[16] = Hemolytic activity in human RBC after 1 hr; type: ADME, cell-based, Erythrocyte; conditions: human red blood cells
How it was run: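 Fresh K2EDTA human RBCs, PBS-washed, as 5% v/v suspension mixed 1:1 with compound dilutions, 37 °C for 1 h. Supernatant after centrifugation diluted in PBS, A540 read. % hemolysis relative to 2% Triton X-100 (positive) and PBS (negative). At least three runs, each in duplicate.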

[17] = Selectivity ratio of IC50 for human K562 cells to MIC for methicillin-resistant Staphylococcus aureus ATCC 33591; type: ADME, cell-based
Rattus norvegicus = assay: Antiinflammatory activity in methicillin-resistant Staphylococcus aureus induced ventilator-associated pneumonia bearing Wistar rat model assessed as reduction in TNF-alpha levels in bronchoalveolar lavage fluid at 10 mg/kg, iv measured after 1 to 3 days by ELISA; type: functional, organism-based
How it was run: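 Same MRSA pneumonia rat model with 10 mg/kg i.v. tail-vein dosing. Rats were sacrificed and exsanguinated. Lungs were lavaged through a tracheal needle with 1 mL sterile PBS for six cycles. Specimens were homogenized and TNF-α was measured by ELISA.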

Escherichia coli [18] = assay: Inhibition of biofilm formation in Escherichia coli ATCC 25922 at 2 ug/ml incubated overnight by crystal violet staining based assay; type: functional; how it was run: as §2

NCCCC[C@H](N)C(=O)N[C@@H](Cc1ccccc1)CN(CC(=O)NCC12CC3CC(CC(C3)C1)C2)C(=O)CC12CC3CC(CC(C3)C1)C2
Activity (Staphylococcus aureus [1]): Dose-dependent effect | inhibition at 0.6 µg/mL (Escherichia coli [2]): > 50% | MIC (Staphylococcus aureus [3]): 1.56 µg/mL (≈ 2.36 µM) | Activity (Staphylococcus aureus [4]): Active | Activity (Staphylococcus aureus [5]): Active | Activity (Staphylococcus aureus [6]): Active | IC50 at 24 h [7]: 86.3 µg/mL (≈ 131 µM) | IC50 at 24 h [8]: 83.2 µg/mL (≈ 126 µM) | MIC (Pseudomonas aeruginosa): 6.25 µg/mL (≈ 9.47 µM) | MIC (Enterococcus faecalis): 6.25 µg/mL (≈ 9.47 µM) | Activity (Staphylococcus aureus [9]): Active | MIC (Klebsiella pneumoniae): 6.25 µg/mL (≈ 9.47 µM) | inhibition (Acinetobacter baumannii [10]): Active | Activity (Staphylococcus aureus [11]): Active | inhibition at 0.6 µg/mL (Acinetobacter baumannii [12]): > 50% | MIC (Escherichia coli [13]): 3.12 µg/mL (≈ 4.73 µM) | MIC [14]: 3.12 µg/mL (≈ 4.73 µM) | selectivity ratio [15]: > 50 | HC50 at 1 h [16]: 85 µg/mL | selectivity ratio [17]: > 50 | Activity (Rattus norvegicus): Active | inhibition (Escherichia coli [18]): Active
